In ChEMBL document CHEMBL2390881, “Identification of M. tuberculosis thioredoxin reductase inhibitors based on high-throughput docking using constraints” (J Med Chem, 2013):

What was measured:
[1] = target: T1, Thioredoxin reductase (Mycobacterium tuberculosis) (UniProt P9WHH1); test: Inhibition of Mycobacterium tuberculosis TrxR at 5 uM after 10 mins by microplate reader analysis
T1 sequence (whole entry): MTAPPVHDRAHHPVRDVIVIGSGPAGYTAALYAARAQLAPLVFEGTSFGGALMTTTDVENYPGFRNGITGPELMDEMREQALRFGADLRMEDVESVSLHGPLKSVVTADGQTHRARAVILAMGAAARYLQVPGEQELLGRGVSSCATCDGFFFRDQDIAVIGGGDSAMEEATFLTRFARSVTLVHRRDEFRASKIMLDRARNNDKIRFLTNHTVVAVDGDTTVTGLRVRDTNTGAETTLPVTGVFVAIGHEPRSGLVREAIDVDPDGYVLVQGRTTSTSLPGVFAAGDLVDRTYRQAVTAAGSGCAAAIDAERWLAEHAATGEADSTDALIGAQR
Method in brief: (§1)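 MtTrxR, MtTrxB and MtTPx from M. tuberculosis, expressed in E. coli. Enzyme preincubated 10 min at 25 °C with 10 μM MtTrxB, 5 μM MtTPx, 225 μM NADPH and 0.06-45 μM compound in 50 mM HEPES pH 7.4, 1 mM EDTA. Started with 73 μM t-butylhydroperoxide. Initial NADPH oxidation rate read at 340 nm, 25 °C. Triplicates, outliers removed. IC50 by four-parameter fit, mean of ≥3 assays.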

[2] = target: T1, Thioredoxin reductase (Mycobacterium tuberculosis); test: Inhibition of Mycobacterium tuberculosis TrxR at 15 uM after 10 mins by microplate reader analysis; method in brief: as §1
[3] = target: T1, Thioredoxin reductase (Mycobacterium tuberculosis); test: Inhibition of Mycobacterium tuberculosis TrxR at 1.67 uM after 10 mins by microplate reader analysis; method in brief: as §1
[4] = target: T1, Thioredoxin reductase (Mycobacterium tuberculosis); test: Inhibition of Mycobacterium tuberculosis TrxR at 45 uM after 10 mins by microplate reader analysis; method in brief: as §1
[5] = target: Thioredoxin reductase (Homo sapiens) (UniProt Q16881+Q9NNW7+Q86VQ6); test: Inhibition of human TrxR at 100 uM by spectrophotometry; type: protein assay
Method in brief: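 Human placenta TrxR1 (2.8 nM final) with 200 μM NADPH in 100 mM potassium phosphate, 2 mM EDTA, pH 7.4. Inhibitor added up to 100 μM final, then reaction started with 3 mM DTNB. Absorbance followed at 412 nm at 25 °C against inhibitor-free control. At least three independent experiments; apparent activation scored as no inhibition.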

[6] = Selectivity index, ratio of IC50 for human TrxR to IC50 for Mycobacterium tuberculosis TrxR
Method in brief: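 Estimated from HsTrxR inhibition at 100 μM (DTNB assay) and the MtTrxR IC50, assuming that ≤10% HsTrxR inhibition at 100 μM reflects an IC50 of >300 μM.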

[7] = target: T2, Thioredoxin reductase (Mycobacterium tuberculosis, UniProt P9WHH1); test: Inhibition of Mycobacterium tuberculosis TrxR after 10 mins by microplate reader analysis; method in brief: as §1
T2 sequence (P9WHH1 whole entry): T1 sequence (whole entry)

Row | Structure (SMILES) | inhibition [1] | inhibition [2] | inhibition [3] | inhibition [4] | inhibition [5] | Ratio IC50 [6] | IC50 [7]
1 | O=C(COc1ccccc1)Nc1ccc(N2CCC(NCc3cccc(-n4cccn4)c3)CC2)cc1 | 16.9% | 18.2% | 11.2% | 22.1% |  |  | 
2 | O=C(CCCCc1ccccc1)Nc1ccc(N2CCC(NCCn3cccn3)CC2)cc1 | 14.7% | 17.5% | 12.3% | 24% |  |  | 
3 | c1ccc2sc(CNc3ccc(N4CCCCC4)cc3)nc2c1 | 39.7% | 44.4% | 24% | 67% | 17.1% | > 10 | 15.8 µM
4 | COc1ccc2nc(C)cc(Nc3ccc(O)cc3)c2c1 | 36% | 51.6% | 25.6% | 68% | 31.6% | > 8 | 12.5 µM
5 | C=CCc1cccc(/C=N/NC(=O)CCC2C(=O)NN=C2C)c1O (stereo not given) | 31% | 31.7% | 31.7% | 26% | 0% | > 10 | 
6 | NC1=C(c2nc(-c3ccccc3)cs2)C(=O)CN1c1ccc(S(N)(=O)=O)cc1 | 9.9% | 12.8% | 8.4% | 25% | 0% | > 2 | 200 µM
7 | O=C(Nc1ccc(N2CCC(NCCOc3cccnc3)CC2)cc1)c1cnccn1 | 12% | 16.3% | 5% |  |  |  | 
8 | CC(c1c[nH]nc1-c1ccccc1)N1CCC(CCC(=O)Nc2ccccc2)CC1 (stereo not given) | 38% | 34.3% | 29.7% | 29.8% | 0% | > 20 | 15 µM
9 | Fc1cccc(Cl)c1CNc1ccc(N2CCCCC2)cc1 | 41.7% | 51.7% | 30% | 58.7% | 4.6% | > 10 | 15.3 µM
10 | Nc1nc(-c2cc3ccc(O)cc3oc2=O)cs1 | 17.3% | 19.7% | 10.6% | 36.4% | 0% | > 3 | 100 µM
11 | CSCCNC1CCN(c2ccc(NC(=O)CCCCc3ccccc3)cc2)CC1 | 29.7% | 33.7% | 27% | 28% | 0% | > 3 | 100 µM
12 | O=C(O)[C@H](Cc1cc2ccccc2[nH]1)NCc1c[nH]c2ccccc12 | 31.7% | 43.3% | 26.7% | 31% | 10.4% | > 10 | 30 µM
13 | Nc1ccc(N2CCCCC2)cc1 | 17% | 35.7% | 9.5% | 55% | 0% | > 10 | 33.4 µM
